Experimental data: ChEMBL document CHEMBL5150021, “Identification of 5-(Aryl/Heteroaryl)amino-4-quinolones as Potent Membrane-Disrupting Agents to Combat Antibiotic-Resistant Gram-Positive Bacteria” (J Med Chem, 2022)
Values after ≈ are worked out from the molar mass of the structure shown.

Tested on: Staphylococcus aureus
Test: Antibacterial activity against methicillin resistant Staphylococcus aureus FPR3757 assessed as inhibition of bacterial growth incubated for 24 hrs by CLSI based method
Format: functional
Details: read-out: MIC100
In short: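 It was mixed 1:1 with twofold serial compound dilutions and incubated stationary at 37 °C for 24 h. MIC was the lowest concentration giving complete inhibition of observable growth, with an oxacillin control.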

Row | Structure (SMILES) | MIC [µg/mL]
1 | FC(F)(F)c1cc(Nc2ccc(Cl)c(Cl)c2)c2cccc(C(F)(F)F)c2n1 | 0.5 (≈ 1.18 µM)
2 | FC(F)(F)c1ccc2c(Oc3cccc(Cl)c3)cc(C(F)(F)F)nc2c1 | > 32
3 | FC(F)(F)Oc1cccc(Nc2cc(C(F)(F)F)nc3c(C(F)(F)F)cccc23)c1 | 1 (≈ 2.27 µM)
4 | FC(F)(F)c1ccc2c(Nc3cc(Cl)ccn3)cc(C(F)(F)F)nc2c1 | 2 (≈ 5.11 µM)
5 | FC(F)(F)c1ccc2c(Oc3ccc(Cl)c(Cl)c3)cc(C(F)(F)F)nc2c1 | > 32
6 | Fc1ccc(Nc2cnnc3cc(C(F)(F)F)ccc23)cc1F | > 32
7 | FC(F)(F)c1ccc2c(Nc3ccc(C(F)(F)F)nc3)cc(C(F)(F)F)nc2c1 | > 32
8 | O=c1cc(Nc2cc(C(F)(F)F)nc3cc(C(F)(F)F)ccc23)cc[nH]1 | > 32
9 | FC(F)(F)c1ccc2c(Nc3ccc(Cl)cc3)cc(C(F)(F)F)nc2c1 | 0.12 (≈ 0.307 µM)
10 | FC(F)(F)Oc1cccc(Nc2nc(C(F)(F)F)nc3cc(C(F)(F)F)ccc23)c1 | 1 (≈ 2.27 µM)
11 | FC(F)(F)c1ccc(Nc2cc(N3CCNCC3)c3ccc(C(F)(F)F)cc3n2)nc1 | 4 (≈ 9.06 µM)
12 | Oc1cc(C(F)(F)F)nc2cc(OC(F)(F)F)ccc12 | 4 (≈ 13.5 µM)
13 | CSc1ccc2c(O)cc(C(F)(F)F)nc2c1 | 640 (≈ 2470 µM)
14 | Fc1ccc(Nc2cc(C(F)(F)F)nc3cc(C(F)(F)F)ccc23)cc1F | 0.125 (≈ 0.319 µM)
15 | COc1ccc2c(Nc3ccc(F)c(F)c3)cc(C(F)(F)F)nc2c1 | > 32
16 | CN(C)c1ccc(Nc2cc(C(F)(F)F)cc3[nH]c(C(F)(F)F)cc(=O)c23)nc1 | 2 (≈ 4.8 µM)
17 | CN(C)S(=O)(=O)c1ccc2c(Nc3ccc(F)c(F)c3)cc(C(F)(F)F)nc2c1 | > 32
18 | FC(F)(F)c1ccc2c(Nc3cccc(N4CCOCC4)c3)cc(C(F)(F)F)nc2c1 | > 16
19 | CN1Cc2cc(Nc3cc(C(F)(F)F)nc4cc(C(F)(F)F)ccc34)ccc2C1=O | > 32
20 | FC(F)(F)c1ccc2c(Nc3ccncc3)cc(C(F)(F)F)nc2c1 | > 32
21 | FC(F)c1cc(Nc2ccc(Cl)c(Cl)c2)c2ccc(C(F)(F)F)cc2n1 | 1 (≈ 2.46 µM)
22 | FC(F)(F)c1ccc2c(N3CCc4cccnc43)cc(C(F)(F)F)nc2c1 | > 32
23 | CN(C)S(=O)(=O)c1ccc2c(Nc3ccc(C(F)(F)F)cn3)cc(C(F)(F)F)nc2c1 | 8 (≈ 17.2 µM)
24 | CC(=O)c1cccc(Nc2cc(C(F)(F)F)nc3cc(C(F)(F)F)ccc23)c1 | > 128
25 | Fc1ccc2nc(C(F)(F)F)cc(Nc3ccc(C(F)(F)F)cn3)c2c1F | 16 (≈ 40.7 µM)
26 | FC(F)(F)c1ccc(Nc2cc(N3CCOCC3)c3ccc(C(F)(F)F)cc3n2)nc1 | 8 (≈ 18.1 µM)

Row | Structure (SMILES) | MIC [µg/mL]
27 | COc1ccc2c(Nc3ccc(Cl)c(Cl)c3)cc(C(F)(F)F)nc2c1 | 2 (≈ 5.17 µM)
28 | CN(c1ccc(C(F)(F)F)cc1)c1cc(C(F)(F)F)nc2cc(C(F)(F)F)ccc12 | > 32
29 | FC(F)(F)Oc1cccc(Nc2cc(C(F)(F)F)nc3cc(OC(F)(F)F)ccc23)c1 | 1 (≈ 2.19 µM)
30 | COc1cccc(Nc2cc(C(F)(F)F)nc3cc(C(F)(F)F)ccc23)c1 | > 64
31 | FC(F)(F)Oc1ccc2c(Nc3ccc(C(F)(F)F)cn3)cc(C(F)(F)F)nc2c1 | 1 (≈ 2.27 µM)
32 | FC(F)(F)c1ccc2c(N3CCOCC3)cc(C(F)(F)F)nc2c1 | > 32
33 | O=C1Cc2cc(Nc3cc(C(F)(F)F)nc4cc(C(F)(F)F)ccc34)ccc2N1 | > 32
34 | FC(F)(F)c1ccc2c(NC3CCCCC3)cc(C(F)(F)F)nc2c1 | > 16
35 | FC(F)(F)c1ccc(Nc2nc(C(F)(F)F)nc3cc(C(F)(F)F)ccc23)nc1 | 2 (≈ 4.69 µM)
36 | Cc1onc(-c2ccccc2)c1C(=O)N[C@@H]1C(=O)N2[C@@H]1SC(C)(C)[C@@H]2C(=O)O [OXACILLIN] | 64 (≈ 159 µM)
37 | Fc1cc(F)c2nc(C(F)(F)F)cc(Nc3ccc(C(F)(F)F)cn3)c2c1F | > 32
38 | FC(F)(F)c1ccc2c(Nc3cccc(Br)c3)cc(C(F)(F)F)nc2c1 | 0.25 (≈ 0.574 µM)
39 | FC(F)(F)c1ccc2c(Nc3cccc(I)c3)cc(C(F)(F)F)nc2c1 | 0.25 (≈ 0.518 µM)
40 | FC(F)(F)Oc1ccc2c(Nc3ccc(Cl)c(Cl)c3)cc(C(F)(F)F)nc2c1 | 0.5 (≈ 1.13 µM)
41 | OC1CCCN(c2cc(C(F)(F)F)nc3cc(C(F)(F)F)ccc23)C1 (stereo unspecified) | > 32
42 | FC(F)(F)c1ccc(Nc2nc(C(F)(F)F)nc3nc(C(F)(F)F)ccc23)nc1 | > 32
43 | FC(F)(F)Oc1cccc(Nc2cc(C(F)(F)F)nc3cc(C(F)(F)F)ccc23)c1 | 8 (≈ 18.2 µM)
44 | FC(F)(F)c1ccc2c(Nc3ncccn3)cc(C(F)(F)F)nc2c1 | > 32
45 | COc1ccc2c(O)cc(C(F)(F)F)nc2c1 | 640 (≈ 2630 µM)
46 | Oc1cc(C(F)(F)F)nc2ccccc12 | 320 (≈ 1500 µM)
47 | FC(F)(F)c1cccc(Nc2cc(C(F)(F)F)nc3cc(C(F)(F)F)ccc23)c1 | 0.25 (≈ 0.589 µM)
48 | FC(F)(F)Oc1cccc(Oc2cc(C(F)(F)F)nc3cc(C(F)(F)F)ccc23)c1 | > 32
49 | FC(F)(F)c1ccc(Nc2cnnc3cc(C(F)(F)F)ccc23)nc1 | > 32
50 | O=c1cc(C(F)(F)F)[nH]c2cc(C(F)(F)F)cc(N3CCOCC3)c12 | > 32
51 | FC(F)(F)c1ccc2c(Nc3ccccc3Cl)cc(C(F)(F)F)nc2c1 | > 16
52 | COc1ccc(Nc2cc(C(F)(F)F)nc3cc(C(F)(F)F)ccc23)cn1 | > 128

Row | Structure (SMILES) | MIC [µg/mL]
53 | FC(F)(F)Oc1cccc2c(Nc3ccc(C(F)(F)F)cn3)cc(C(F)(F)F)nc12 | 1 (≈ 2.27 µM)
54 | Cn1cc(Nc2cc(C(F)(F)F)nc3cc(C(F)(F)F)ccc23)ccc1=O | > 32
55 | FC(F)(F)c1ccc2c(Nc3ccc(Cl)c(Cl)c3)nc(C(F)(F)F)nc2c1 | 0.5 (≈ 1.17 µM)
56 | FC(F)(F)c1ccc2c(NC[C@@H]3CCCN3)cc(C(F)(F)F)nc2c1 | > 32
57 | Oc1cc(C(F)(F)F)nc2c(C(F)(F)F)cccc12 | 2 (≈ 7.11 µM)
58 | CC(C)c1ccccc1Nc1cc(C(F)(F)F)nc2cc(C(F)(F)F)ccc12 | 320 (≈ 803 µM)
59 | O=C(Nc1cc(C(F)(F)F)nc2cc(C(F)(F)F)ccc12)c1ccc(C(F)(F)F)cn1 | > 32
60 | FC(F)c1cc(Nc2cccc(OC(F)(F)F)c2)c2ccc(C(F)(F)F)cc2n1 | 0.5 (≈ 1.18 µM)
61 | Fc1ccc2c(Nc3ccc(Cl)c(Cl)c3)cc(C(F)(F)F)nc2c1 | 0.5 (≈ 1.33 µM)
62 | O=c1cc(C(F)(F)F)[nH]c2cc(C(F)(F)F)cc(Nc3ccc(C(F)(F)F)nn3)c12 | 1 (≈ 2.26 µM)
63 | Fc1ccc(Nc2nc(C(F)(F)F)nc3nc(C(F)(F)F)ccc23)cc1F | 32 (≈ 81.2 µM)
64 | COc1ccc2c(Nc3ccc(C(F)(F)F)cn3)cc(C(F)(F)F)nc2c1 | 32 (≈ 82.6 µM)
65 | FC(F)(F)c1ccc(Nc2cc(N3CCOCC3)nc3cc(C(F)(F)F)ccc23)nc1 | > 32
66 | FC(F)(F)Oc1cccc2c(Nc3ccc(Cl)c(Cl)c3)cc(C(F)(F)F)nc12 | 0.5 (≈ 1.13 µM)
67 | COC(=O)c1cc(Nc2cc(C(F)(F)F)nc3cc(C(F)(F)F)ccc23)ccn1 | > 32
68 | FC(F)(F)c1ccc2c(Nc3ccccc3)cc(C(F)(F)F)nc2c1 | 128 (≈ 359 µM)
69 | N#Cc1cccc(Nc2cc(C(F)(F)F)nc3cc(C(F)(F)F)ccc23)c1 | > 32
70 | CSc1cccc(Nc2cc(C(F)(F)F)nc3cc(C(F)(F)F)ccc23)c1 | 0.25 (≈ 0.621 µM)
71 | Oc1cc(C(F)(F)F)nc2cc(Cl)ccc12 | 20 (≈ 80.8 µM)
72 | CN(C)S(=O)(=O)c1ccc(Nc2cc(C(F)(F)F)cc3[nH]c(C(F)(F)F)cc(=O)c23)nc1 | 2 (≈ 4.16 µM)
73 | O=c1cc(C(F)(F)F)[nH]c2cc(C(F)(F)F)ccc12 | 5 (≈ 17.8 µM)
74 | FC(F)(F)c1ccc2c(Nc3cccc(Cl)c3)cc(C(F)(F)F)nc2c1 | 0.25 (≈ 0.64 µM)
75 | FC(F)(F)Oc1cccc(Nc2cc(C(F)(F)F)nc3c(OC(F)(F)F)cccc23)c1 | 1 (≈ 2.19 µM)
76 | Fc1cccc(Oc2cc(C(F)(F)F)nc3cc(C(F)(F)F)ccc23)c1 | > 32
